A short description of data set [1]: Toxicity in SCID mouse assessed as maximum tolerated dose. Format: organism-based. Particulars: in vivo; call rule not given here.
Data set [2] deals with HCT-116. The data set can be described thus: Cytotoxicity against human HCT116 cells. The format is functional, cell-based. The procedure, abridged:
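HCT-116 cells in liquid culture; IC50 from two determinations, reported as their median.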

Data set [3] deals with HCT-116. Briefly: Cytotoxicity against human HCT116 cells after 2 hrs by clonogenic assay. Format: functional. The procedure, abridged: (§1)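 Clonogenic dose-response on HCT-116 cells with exposures of 2, 24 and 168 h; the value is the concentration giving 90% cell kill at each exposure time.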
Data set [4] relates to HCT-116. The data set can be described thus: Cytotoxicity against human HCT116 cells after 24 hrs by clonogenic assay. The format is functional. The method in brief: as §1
Data set [5] concerns the target Methionine aminopeptidase 2 (Homo sapiens, UniProt P50579). The data set can be described thus: Inhibition of methionine aminopeptidase 2.
Data set [6] has as its target Methionine aminopeptidase 1 (Homo sapiens, UniProt P53582). The data set can be described thus: Inhibition of methionine aminopeptidase 1.
Data set [7] deals with HCT-116. The data set can be described thus: Anticancer activity against human HCT116 xenografted in SCID mouse at 62 ug/mouse dosed as bolus dose after 23 days relative to control. The format is functional. The procedure, abridged: (§2)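 Bolus injection into SCID mice bearing HCT-116 tumours at 125, 62 or 31 μg/mouse; tumour growth read as %T/C against controls at 23 days.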
A general note: A xenograft is tissue or cells of one species grown in another, often human tumour cells in immunodeficient mice.

In data set [8] the test system is HCT-116. Briefly: Cytotoxicity against human HCT116 cells assessed as cell kill at >=20 pg/mL after 168 hrs by clonogenic assay. Format: functional. The procedure, abridged: as §1
Data set [9] deals with Mus musculus. Briefly: Toxicity in human HCT116 xenografted SCID mouse at 125 ug/mouse dosed as bolus dose after 23 days. Format: organism-based. Particulars: in vivo, 552 h. The method in brief: as §2
In a further data set the test system is MCF7. Briefly: Growth inhibition of human MCF7 cells. The format is functional.
In data set [10] the test system is HCT-116. Briefly: Anticancer activity against human HCT116 xenografted in SCID mouse at 31 ug/mouse dosed as bolus dose after 23 days relative to control. The format is functional. The method in brief: as §2
The next data set relates to MDA-MB-435. The data set can be described thus: Cytotoxicity against human MDA-MB-435 cells. Format: functional, cell-based. The note with it: for CC50: read-out: LC50 (the source's name).
For data set [11], the system named is HCT-116. The data set can be described thus: Cytotoxicity against human HCT116 cells assessed as cell kill at >=3 ng/mL after 2 hrs by clonogenic assay. The format is functional. The method in brief:
as §1

The test system of data set [12] is HCT-116. Briefly: Cytotoxicity against human HCT116 cells assessed as cell kill at >=2 ng/mL after 24 hrs by clonogenic assay. Format: functional. The method in brief: as §1
A further data set concerns PC-3. The data set can be described thus: Cytotoxicity against human PC3 cells. The format is functional, cell-based.
Data set [13] relates to HCT-116. Briefly: Cytotoxicity against human HCT116 xenografted in SCID mouse at 12.3 mg/kg/day, iv administered as bolus dose from 3 days after tumor implantation for 5 days measured on day 9 relative to control. Format: functional. The procedure, abridged: (§3)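 SCID mice implanted with HCT-116 tumour cells, dosed iv as a bolus daily for 5 days starting 3 days after inoculation and followed to day 30. Tumour response read as %T/C against untreated controls; body weights tracked over the 30 days and compared with untreated controls.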

For another data set, the system named is KB. Briefly: Cytotoxicity against human KB cells. The format is functional, cell-based.
The test system of data set [14] is Mus musculus. Briefly: Toxicity in human HCT116 xenografted SCID mouse assessed as increase in body weight at 12.3 mg/kg/day, iv administered as bolus dose from 3 days after tumor implantation for 5 days measured after 30 days. Format: organism-based. The arrangement: route intravenous. The note with it: in vivo, 720 h. The procedure, abridged: as §3
For data set [15], the system named is HCT-116. Briefly: Cytotoxicity against human HCT116 xenografted in SCID mouse at 25 mg/kg/day, iv administered as bolus dose from 3 days after tumor implantation for 5 days measured on day 11 relative to control. The format is functional. The procedure, abridged:
as §3

The test system of data set [16] is Mus musculus. Briefly: Toxicity in human HCT116 xenografted SCID mouse assessed as increase in body weight at 25 mg/kg/day, iv administered as bolus dose from 3 days after tumor implantation for 5 days measured after 30 days. Particulars: in vivo, 720 h. The arrangement: route intravenous. Format: organism-based. The procedure, abridged: as §3

SMILES strings stand for the structures. Converted amounts (≈) assume the structure as drawn. A value given as a limit tells only on which side of the number the result lay.

The source of these data is ChEMBL document CHEMBL1152347, “A selective account of effective paradigms and significant outcomes in the discovery of inspirational marine natural products” (J Nat Prod, 2009).

Chain of Methionine aminopeptidase 2 (P50579 whole entry): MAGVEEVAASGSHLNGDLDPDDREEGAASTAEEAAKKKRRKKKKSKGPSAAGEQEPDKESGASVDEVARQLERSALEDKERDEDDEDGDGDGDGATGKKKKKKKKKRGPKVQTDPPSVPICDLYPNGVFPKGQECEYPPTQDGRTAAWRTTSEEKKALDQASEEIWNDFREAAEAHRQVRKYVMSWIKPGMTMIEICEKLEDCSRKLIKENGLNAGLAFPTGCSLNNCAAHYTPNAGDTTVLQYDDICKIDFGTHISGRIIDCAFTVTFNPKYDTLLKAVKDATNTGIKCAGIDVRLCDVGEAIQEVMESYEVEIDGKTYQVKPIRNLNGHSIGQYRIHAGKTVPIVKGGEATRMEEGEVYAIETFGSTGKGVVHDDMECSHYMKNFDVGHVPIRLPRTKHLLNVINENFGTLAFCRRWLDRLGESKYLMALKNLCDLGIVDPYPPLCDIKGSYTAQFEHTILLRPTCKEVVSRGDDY

By MTD is commonly meant the largest dose that counted as tolerated. A word on the IC50: it is the point on the concentration scale where inhibition reaches its midpoint. A lower IC50 goes with higher potency. On to `C=CC/C=C\Cc1csc(C(C)(C)[C@H](O)C/C=C\C(=C)CCNC(=O)OC)n1` [MYCOTHIAZOLE], for which, in data set [1], the MTD was determined as 3 mg/kg. This compound also had an IC50 with HCT-116 [2] of 1.5 ng/mL (≈ 3.71 nM). The Activity with HCT-116 [3] and with HCT-116 [4] was more than 10 µg/mL each time.

Regarding `CCC(C)CCCCCCCCCCC(=O)O[C@H]1CC[C@H](NC(=O)[C@H](OC)[C@H](O)[C@@H](O)[C@H](O)/C=C/C(C)C)C(=O)N(C)C1` (some centres not stated) [BENGAMIDE O], the IC50 in [5] is more than 50000 nM.

`CO[C@@H]1C(=O)CC[C@]2(CO2)[C@@]1(O)[C@@]1(C)O[C@@H]1CC=C(C)C` [OVALICIN]: the IC50 result in data set [6] was “Not Active”.

In the case of `CC(C)(C)OC(=O)Nc1cccnc1C(=O)Nc1nccs1`, the IC50 in [5] was more than 300000 nM.

Regarding `CO[C@@H]1[C@H](OC(=O)/C=C/C=C/C=C/C=C/C(=O)O)CC[C@]2(CO2)[C@H]1[C@@]1(C)O[C@@H]1CC=C(C)C` [FUMAGILLIN], the results for the IC50 in [5] and in data set [6] were 30 nM and “Not Active”, respectively.

Usually T/C stands for the result in the treated group divided by that in the control group, in per cent. What is called GI50 is the concentration that inhibits growth by half. A lower GI50 goes with more potent growth inhibition. `C=C(C)C[C@H](OC)[C@H](O)C(=O)N[C@@H](OC)C1C[C@@H](O)C(C)(C)[C@@H](C[C@H](O)[C@@H](C)[C@@H]2Cc3c(C)c(O)cc(O)c3C(=O)O2)O1` (some centres not stated) [IRCINIASTATIN]: the MTD in data set [1] came out at 0.125 mg/kg. Also, the T/C came to 75% in the data set with HCT-116 [7] and 86% with HCT-116 [10]. Also, the Activity is 90% with HCT-116 [8], “Toxic” in the data set with Mus musculus [9], 90% in the data set on HCT-116 [11] and 90% with HCT-116 [12]. In the data set with MCF7, this compound showed a GI50 of 5.2 nM. In the data set on MDA-MB-435, the CC50 was less than 2.5 nM. This compound displayed a concentration for half-maximal inhibition (IC50) in the data set with PC-3 of 1 nM.

In the case of `C=C1C[C@H](C)C[C@@H]2CC=C[C@@H](C/C=C\C(=O)O[C@H]([C@@H](O)/C=C/[C@@H]3CC(C)=CCO3)C[C@@H]3O[C@H]3[C@@H](O)C1)O2` [FIJIANOLIDE B], the figures for the T/C with HCT-116 [13] and with HCT-116 [15] were 80% and 11%, respectively. Moreover, the values for the half-inhibitory concentration (IC50) in the data set with KB and in the data set with MDA-MB-435 were 29 nM and 2 nM, respectively. Besides, the Activity result in the data set with Mus musculus [14] and in the data set on Mus musculus [16] was “Non-toxic” each time. In addition, the CC50 in the data set with MDA-MB-435 was 7 nM.

Consider `CO[C@@H]1[C@H](OC(=O)NC(=O)CCl)CC[C@]2(CO2)[C@H]1[C@@]1(C)O[C@@H]1CC=C(C)C` [O-CHLOROACETYLCARBAMOYLFUMAGILLOL], for which the IC50 result in data set [6] is “Not Active”.
